From ChEMBL document CHEMBL3112437, “Virtual screening reveals allosteric inhibitors of the Toxoplasma gondii thymidylate synthase-dihydrofolate reductase” (Bioorg Med Chem Lett, 2014)
pIC50: −log10 of the molar value. Calls of active or inactive are those of the source. The calls are words filed in the database; no cut-off is given here.

Tests used:
[1] = target: T1, Dihydrofolate reductase (Homo sapiens) (UniProt P00374); test: Inhibition of DHFR (unknown origin)
T1 sequence (whole entry): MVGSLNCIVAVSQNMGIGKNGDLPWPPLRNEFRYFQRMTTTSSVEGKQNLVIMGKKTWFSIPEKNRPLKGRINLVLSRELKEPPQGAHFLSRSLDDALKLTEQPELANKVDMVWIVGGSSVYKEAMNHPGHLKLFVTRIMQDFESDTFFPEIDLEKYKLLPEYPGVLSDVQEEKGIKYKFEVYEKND

[2] = target: T2, Bifunctional dihydrofolate reductase-thymidylate synthase (Toxoplasma gondii, UniProt Q07422); test: Inhibition of Toxoplasma gondii TS-DHFR using methylenetetrahydrofolate/dUMP as sustrate
T2 sequence (Q07422 whole entry): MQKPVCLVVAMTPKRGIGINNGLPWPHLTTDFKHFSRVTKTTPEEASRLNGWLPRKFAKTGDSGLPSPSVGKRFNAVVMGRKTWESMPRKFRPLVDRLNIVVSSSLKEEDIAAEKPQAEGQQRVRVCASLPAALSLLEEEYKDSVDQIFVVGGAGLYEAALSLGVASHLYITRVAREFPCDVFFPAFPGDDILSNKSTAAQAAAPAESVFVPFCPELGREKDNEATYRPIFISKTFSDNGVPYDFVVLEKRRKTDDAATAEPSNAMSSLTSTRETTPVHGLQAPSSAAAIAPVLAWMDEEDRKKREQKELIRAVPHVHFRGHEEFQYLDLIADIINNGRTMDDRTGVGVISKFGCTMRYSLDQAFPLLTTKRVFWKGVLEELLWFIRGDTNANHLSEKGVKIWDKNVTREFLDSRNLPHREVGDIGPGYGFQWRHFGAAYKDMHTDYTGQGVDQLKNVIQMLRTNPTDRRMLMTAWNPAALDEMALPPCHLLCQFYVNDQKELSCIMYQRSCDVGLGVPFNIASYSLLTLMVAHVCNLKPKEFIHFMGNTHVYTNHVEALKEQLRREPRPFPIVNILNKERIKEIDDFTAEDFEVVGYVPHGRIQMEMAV
In short: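 T. gondii TS-DHFR was preincubated with dUMP before compound was added. TS activity was measured across varying compound concentrations. Data were fit to a Michaelis-Menten curve for IC50. Duplicate points; SD between repeats.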

[3] = target: T2, Bifunctional dihydrofolate reductase-thymidylate synthase; test: Inhibition of Toxoplasma gondii TS-DHFR using methylenetetrahydrofolate/dUMP as sustrate preincubated for 10 mins followed by substrate addition
In short: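 T. gondii TS activity at varying compound concentrations. Compound was mixed with apo TS-DHFR, with no dUMP preincubation. Data were fit to a Michaelis-Menten curve to give IC50. Points in duplicate; SD between repeats.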

[4] = target: T3, Bifunctional dihydrofolate reductase-thymidylate synthase (Toxoplasma gondii) (UniProt Q07422); test: Noncompetitive inhibition of Toxoplasma gondii TS-DHFR using methylenetetrahydrofolate as substrate at 25 uM by Michaelis-Menten plot analysis
T3 sequence (whole entry): T2 sequence (Q07422 whole entry)

[5] = target: T2, Bifunctional dihydrofolate reductase-thymidylate synthase; test: (§1) Inhibition of Toxoplasma gondii TS-DHFR by Michaelis-Menten plot analysis in presence of bovine serum albumin
In short: (§2)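 Promiscuity (aggregation) check: TgTS-DHFR was preincubated with 0.1 mg/mL BSA before inhibitor was added. TS inhibitory potency was then determined.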

[6] = target: T3, Bifunctional dihydrofolate reductase-thymidylate synthase (Toxoplasma gondii); test: Mixed type inhibition of Toxoplasma gondii TS-DHFR using dUMP as substrate at 25 uM by Michaelis-Menten plot analysis
[7] = target: T3, Bifunctional dihydrofolate reductase-thymidylate synthase (Toxoplasma gondii); test: as §1; in short: as §2

SMILES	inhibition [1]	pIC50 [2]	pIC50 [3]	inhibition [4]	pIC50 [5]	inhibition [6]	inhibition [7]
COC(=O)Nc1nc2cc(-c3nnc(O)c4ccccc34)ccc2[nH]1	inactive	3.85	4.29	Active	3.86	Active	–
O=C(Nc1ccccc1)OCc1ccc(-c2cc(C(F)(F)F)cc(C(F)(F)F)c2)o1	–	3.72	4.27	–	–	–	inactive
